Measurements gathered from unrelated publications.
Compare with care: the assays were run in different laboratories.
ESR1: Estrogen receptor (ESR1, Homo sapiens, UniProt P03372)
ADRA2C: Alpha-2C adrenergic receptor (ADRA2C, Homo sapiens, UniProt P18825)
M-phase phosphoprotein 8 chromodomain: M-phase phosphoprotein 8, chromodomain (Homo sapiens, UniProt Q99549)

Oc1ccc(-c2cccc(Cl)c2)cc1Cl  EC50 (ESR1; reporter gene; agonist; luciferase): 8200 nM
C[C@H](N)Cn1ncc2ccc3c(c21)CCCO3  Ki (ADRA2C; ligand displacement; radioligand): 24800 nM
c1cc[c]([Sn]([c]2ccccc2)[c]2ccccc2)cc1  EC50 (Peroxisome proliferator-activated receptor gamma (Pparg, Mus musculus, UniProt P37238); reporter gene; agonist; luciferase): 70 nM
Clc1ccc(-c2ccccc2Cl)cc1  EC50 (ESR1; reporter gene; agonist; luciferase): 20000 nM
CCN(CCCC[C@H](NC(=O)[C@H](CC(C)C)NC(=O)[C@H](C)NC(=O)[C@H](Cc1ccco1)NC(=O)c1cccnc1)C(=O)N[C@@H](CO)C(N)=O)C(C)C  IC50 (M-phase phosphoprotein 8 chromodomain; cell-free assay; TR-FRET): 11000 nM
C[C@H]1CCC[C@H](O)CCCCCc2cc(O)cc(O)c2C(=O)O1  EC50 (ESR1; reporter gene; agonist; luciferase): 0.134 nM
Oc1ccc(-c2ccc(Cl)cc2)c(Cl)c1  EC50 (ESR1; reporter gene; agonist; luciferase): 100 nM
O=C(CCCc1ccccc1)OC(CCN1CCN(CCCN(c2ccc(F)cc2)c2ccc(F)cc2)CC1)c1ccccc1 (centres unmarked)  Ki (Norepinephrine transporter (Slc6a2, Rattus norvegicus, UniProt Q9WTR4); ligand displacement; radioligand): > 10000 nM
CCN(CCCC[C@H](NC(=O)[C@H](CC(C)C)NC(=O)[C@H](C)NC(=O)[C@H](Cc1ccccc1)NC(=O)c1ccncc1)C(=O)N[C@@H](CO)C(N)=O)C(C)C  IC50 (M-phase phosphoprotein 8 chromodomain; cell-free assay; TR-FRET): 990 nM
CC[n+]1c(-c2ccccc2)c2cc(N)ccc2c2ccc(N)cc21  IC50 (AChE (Phlebotomus papatasi, UniProt M1F887); enzyme activity; inhibitor): 14100 nM
CCN(CCCC[C@H](NC(=O)[C@H](CC(C)C)NC(=O)[C@H](C)NC(=O)[C@H](Cc1ccccc1)NC(=O)c1ccc(N(C)C)cc1)C(=O)N[C@@H](CO)C(N)=O)C(C)C  IC50 (M-phase phosphoprotein 8 chromodomain; cell-free assay; TR-FRET): 380 nM
O=C1C[C@@H](c2ccc(O)cc2)Oc2cc(O)ccc21  EC50 (ESR1; reporter gene; agonist; luciferase): 681 nM
CCN(CCCC[C@H](NC(=O)[C@H](CC(C)C)NC(=O)[C@H](C)NC(=O)[C@H](Cc1ccccc1)NC(=O)c1ccc(Br)c(N)c1)C(=O)N[C@@H](CO)C(N)=O)C(C)C  IC50 (M-phase phosphoprotein 8 chromodomain; cell-free assay; TR-FRET): 290 nM
CCCC[C@@H](NC(=O)[C@@H](N)Cc1c(C)cc(O)cc1C)C(=O)NCC(=O)N[C@@H](Cc1ccc(F)cc1)C(=O)N(C)CCC[C@@]1(c2ccc(F)cc2)OCc2cc(C#N)ccc21  Ki (ADRA2C; ligand displacement; radioligand): 280 nM
